Assay results published in ChEMBL document CHEMBL1833930, “Synthesis and biological activities of triazole derivatives as inhibitors of InhA and antituberculosis agents” (2011).
≈ marks a conversion by molar mass, not a printed value.

These molecules were tested against T1, Enoyl-[acyl-carrier-protein] reductase [NADH] (Mycobacterium tuberculosis) (UniProt P9WGR1) (assay: Inhibition of Mycobacterium tuberculosis InhA expressed in Escherichia coli BL21 using trans-2-dodecenoyl-Coenzyme A as substrate at 50 uM by spectrophotometry).
T1 sequence (whole entry): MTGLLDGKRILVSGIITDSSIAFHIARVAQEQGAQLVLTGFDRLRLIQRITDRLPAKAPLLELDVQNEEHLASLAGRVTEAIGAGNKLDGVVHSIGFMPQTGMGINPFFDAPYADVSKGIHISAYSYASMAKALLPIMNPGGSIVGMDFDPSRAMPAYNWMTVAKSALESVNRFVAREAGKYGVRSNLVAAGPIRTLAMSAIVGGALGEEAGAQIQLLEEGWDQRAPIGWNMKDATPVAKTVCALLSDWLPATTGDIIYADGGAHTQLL
Method in brief: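 Recombinant M. tuberculosis InhA was expressed in E. coli with 1 mM IPTG overnight at 20 °C. It was purified on Ni-NTA and desalted into 30 mM PIPES pH 6.8, 150 mM NaCl. Reactions ran in buffer at pH 6.8 with 150 mM NaCl. Controls were run identically without inhibitor.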

| SMILES | inhibition |
| --- | --- |
| CCCCCCCCCn1cc(CCc2ccccc2)nn1 | 58% |
| O=C(Cc1ccccc1)c1cn(CC2CCCCC2)nn1 | 12% |
| COc1cccc(Cn2cc(C(=O)Cc3ccccc3)nn2)c1 | 10% |
| CCCCCCCCn1cc(C(=O)Cc2ccccc2)nn1 | 25% |
| CCCCCCCCCCCCn1cc(CCc2ccccc2)nn1 | 40% |
| c1ccc(CCc2cn(Cc3ccccc3)nn2)cc1 | 15% |
| CCCCCCCCn1cc(CCc2ccccc2)nn1 | 46% |
| O=C(Cc1ccccc1)c1cn(Cc2ccccc2)nn1 | 13% |
| Cc1cc(C)cc(Cn2cc(C(=O)Cc3ccccc3)nn2)c1 | 10% |
| Cc1cc(C)cc(Cn2cc(CCc3ccccc3)nn2)c1 | 11% |

What follows are molecules tested on Mycobacterium tuberculosis (assay: Antimycobacterial activity against Mycobacterium tuberculosis H37Rv by twofold dilution method).
Format: functional
Method in brief: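 Single colony inoculated into complete Middlebrook 7H9 and grown at 37 °C to exponential phase (~10⁸ CFU/mL, OD600 0.8–1.0). Diluted to ~10⁷ CFU/mL, then streaked onto plates with two-fold serial compound dilutions. MIC was the lowest concentration inhibiting growth. Three independent repeats.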

| SMILES | MIC |
| --- | --- |
| O=C(Cc1ccc(Cl)cc1Cl)c1cn(Cc2ccccc2)nn1 | 289 µM (≈ 100 µg/mL) |
| O=C(Cc1ccccc1)c1cn(Cc2ccc([N+](=O)[O-])cc2)nn1 | 310 µM (≈ 100 µg/mL) |
| CCCCCCCCn1cc(C(O)Cc2ccccc2)nn1 (racemic) | 33.2 µM (≈ 10 µg/mL) |
| COc1cc(Cn2cc(C(=O)Cc3ccc(Cl)cc3Cl)nn2)cc(OC)c1 | 246 µM (≈ 100 µg/mL) |
| CCCCCCCCCn1cc(CCc2ccccc2)nn1 | 16.7 µM (≈ 5 µg/mL) |
| O=C(Cc1ccccc1)c1cn(CC2CCCCC2)nn1 | 88.2 µM (≈ 25 µg/mL) |
| COc1cc(Cn2cc(C(=O)Cc3ccccc3)nn2)cc(OC)c1 | > 296 µM |
| COc1cccc(Cn2cc(C(=O)Cc3ccccc3)nn2)c1 | 81.3 µM (≈ 25 µg/mL) |
| COc1cccc(Cn2cc(C(=O)Cc3ccc(Cl)cc3Cl)nn2)c1 | 13.3 µM (≈ 5 µg/mL) |
| Cc1cc(C)cc(Cn2cc(C(=O)Cc3ccc(Cl)cc3Cl)nn2)c1 | 267 µM (≈ 100 µg/mL) |
| c1ccc(Cc2cn(Cc3ccccc3)nn2)cc1 | 201 µM (≈ 50 µg/mL) |
| CCCCCCCCn1cc(C(=O)Cc2ccccc2)nn1 | 83.5 µM (≈ 25 µg/mL) |
| CCCCCCCCCCCCn1cc(CCc2ccccc2)nn1 | ≤ 5.9 µM |
| O=C(Cc1ccc(Cl)cc1Cl)c1cn(Cc2ccc([N+](=O)[O-])cc2)nn1 | 256 µM (≈ 100 µg/mL) |
| c1ccc(CCc2cn(Cc3ccccc3)nn2)cc1 | 94.9 µM (≈ 25 µg/mL) |
| Oc1cc(Cl)ccc1Oc1ccc(Cl)cc1Cl [TRICLOSAN] | 34.5 µM (≈ 9.99 µg/mL) |
| CCCCCCCCn1cc(C(O)Cc2ccc(Cl)cc2Cl)nn1 (racemic) | 67.5 µM (≈ 25 µg/mL) |
| c1ccc(CCc2cn(CC3CCCCC3)nn2)cc1 | 186 µM (≈ 50 µg/mL) |
| CCCCCCCCn1cc(CCc2ccccc2)nn1 | 35 µM (≈ 9.99 µg/mL) |
| O=C(Cc1ccccc1)c1cn(Cc2ccccc2)nn1 | 361 µM (≈ 100 µg/mL) |
| Cc1cc(C)cc(Cn2cc(C(=O)Cc3ccccc3)nn2)c1 | > 327 µM |
| Cc1cc(C)cc(Cn2cc(CCc3ccccc3)nn2)c1 | 34.3 µM (≈ 9.99 µg/mL) |
| c1ccc(Cn2cc(-c3ccccc3)nn2)cc1 | > 425 µM |
| CCCCCCCCn1cc(C(=O)Cc2ccc(Cl)cc2Cl)nn1 | 27.2 µM (≈ 10 µg/mL) |
